# From PubChem BioAssay
# Sampled rows, rich in hits. Any-hit rate of the full collection: about 2.3%.
# Tn6 DDE FP = disrupts Tn6 cyclic peptide binding to fibrin D-Dimer-E complex; AID 720509; 370,000 compounds, 0.21% hits; inhibition, % at 8.3 µM; Fibrin DD(E) TRITC-Tn6 fluorescence polarization displacement;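 active = inhibition above a per-campaign cutoff: mean of compounds within control limits plus 3 SD, cut at about 15% in these data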;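 also: 0% = median of all compound wells on the plate and 100% = blocking peptide control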
# PLCb3 inh = blocks human PLC-beta3 enzyme activity; Q01970; Purified PLC-beta3, fluorogenic substrate, fluorescence; inhibition, % at 12.2 µM; 370,000 compounds, 0.18% hits; in the data active = inhibition above about 11%;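 also: 0% = median of compound wells on plate and 100% = full blocker control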
# ADAM17 inh = inhibits human ADAM17 | P78536 | recombinant ADAM17, EDANS/DABCYL FRET peptide cleavage | inhibition, % at 6.95 µM | 370,000 compounds, 0.83% hits | AID 720648;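 active = inhibition above the mean of compounds lying between control limits plus 3 SD, set per campaign, cut at about 8.5% in these data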;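 also: 0% = DMSO-only wells as the low control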
# ADAM10 inh = ADAM10 inhibition, QFRET primary screen; AID 720582; recombinant ADAM10, EDANS/DABCYL FRET peptide cleavage, 3 h; inhibition, % at 7 µM; 370,000 compounds, 0.62% hits;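 active = inhibition above a per-campaign cutoff equal to the mean of compounds falling between control-based bounds plus 3 SD, cut at about 20% in these data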;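 also: 0% = DMSO wells while the 100% control is not disclosed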
# DDE Tn7 FP inh = inhibitors of Tn7 peptide binding to human fibrin DD(E); P02675; inhibition, % at 8.3 µM; FP displacement of FITC-Tn7 peptide from fibrin DD(E); 0% = median of compound wells per plate; 370,000 compounds, 0.13% hits;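 active = inhibition above the mean of compounds falling within the control limits plus 3 SD of them, cut at about 14% in these data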;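 also: 0% = plate median of compound wells and 100% = 10 µM Aha-Tn7 peptide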
#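 Assay system: human fibrin DD(E) protein / Input: 2 µM fibrin DD(E) / Benchmarks: high control of 10 µM Aha-Tn7 peptide / Measured by: fluorescence polarization of the labelled Tn7 tracer / Medium: Tris buffer with calcium and detergent, pH 7.8 / Timing: 10 min compound pre-incubation, 3 h probe incubation at room temperature / Repeats: one replicate per compound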
# PLCg1 inh = blocks human PLC-gamma1 enzyme activity; P19174; purified PLC-gamma1, fluorogenic substrate, fluorescence; inhibition, % at 12.2 µM; 370,000 compounds, 0.84% hits; AID 720700; in the data active = inhibition above about 9.5%
# Tn6 DDE ctr = DD(E)-Tn6 binding inhibition, counter-screen | shares compounds with Tn6 DDE FP | 680 compounds, 2% hits | Fibrin DD(E), TRITC-Tn6 fluorescence polarization displacement; 0% = median of compound wells, not DMSO | inhibition, % at 8.3 µM | AID 720621;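 active = inhibition above the mean of test compounds lying between the control limits plus 3 SD of those, cut at about 14% in these data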;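 also: 0% = median of compound wells and 100% = wells with Aha-Tn7 blocking peptide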
# DDE Tn6 confirm = DD(E)-Tn6 binding inhibition, FP confirmation | FP displacement of TRITC-Tn6 peptide from DD(E); 0% = per-plate median of test wells | inhibition, % at 8.3 µM | 680 compounds, 10% hits | shares compounds with Tn6 DDE FP;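 active = inhibition above the mean of compounds lying within the control limits plus 3 SD, cut at about 16% in these data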;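 also: 100% = high control wells holding a competing inhibitor peptide at 10 µM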
# Starred values were filed as active, the others as inactive; · = no result given; + = active, no number.
SMILES,Tn6 DDE FP,PLCb3 inh,ADAM17 inh,ADAM10 inh,DDE Tn7 FP inh,PLCg1 inh,Tn6 DDE ctr,DDE Tn6 confirm
O=C(Nc1cccc(F)c1)c1ccc(-n2cncn2)c2ccoc12,16.4*,-2.1,-2.1,-6.2,1.5,-1.6,8.2,-5.7
CCN(CC)CC(=O)Nc1ccc(Oc2ccc(NC(=O)CN(CC)CC)cc2)cc1,-7.1,3.1,-1.9,3.7,-1.6,4.5,·,·
c1ccc(Oc2ccccc2-c2cc(NCCc3cccnc3)n3nccc3n2)cc1,16.7*,-327.6,-94.3,-312.0,0.0,-236.6,1.0,0.2
CCC(=O)NC(Nc1sc2c(c1C(=O)OC)CCN(C)C2)(C(F)(F)F)C(F)(F)F,17.1*,-6.2,-8.3,-24.9,2.1,-5.4,1.4,-0.3
O=C(Nc1ccc2nn(-c3ccccc3)nc2c1)c1ccc(Br)o1,16.8*,-55.9,-6.9,-11.4,3.4,-20.3,1.0,-2.8
Cc1ccccc1CN1CCCCC(NC(=O)c2cc(-c3ccccc3)no2)C1=O (centres undefined),-11.4,-1.2,0.9,5.0,2.2,0.8,·,·
O=C(CSc1ccc(-c2nc3ccccc3[nH]2)cn1)Nc1ccc(S(=O)(=O)NC2CC2)cc1,182.5*,-18.1,-16.5,-64.1,-4.1,-11.4,8.8,-12.3
O=C(c1cccs1)N1CC[C@H]2[C@H](CCCN2Cc2cc(F)cc(F)c2)C1,5.2,-4.1,-4.7,-9.8,3.4,0.7,·,·
CC(C)c1nc(C#N)c(NCCCn2ccnc2)o1,4.4,7.6,2.5,5.5,-6.0,7.6,·,·
O=C1c2cccc(NCCCNCCO)c2C(=O)c2cccc(NCCCNCCO)c21,21.4*,-7.3,-6.8,-24.9,-6.5,-0.4,7.4,32.3*
O=C(CN1CCc2onc(-c3ccc(-n4cc(C5=CCCCC5)nn4)cc3)c2C1=O)N1CCOCC1,-0.5,-1.9,-1.5,-16.6,-6.0,-1.6,·,·
Cc1c(C(=O)NCc2ccc3c(c2)cc(C)n3C)cccc1[N+](=O)[O-],23.8*,-14.8,0.8,-6.7,2.2,-12.2,-3.8,-7.0
COc1ccc2c(CC#N)c[nH]c2c1,15.7*,0.0,0.6,10.2,2.0,-0.4,1.9,2.3
CCCCCn1c(=O)[nH]c2cc(C(=O)NCCCN3CCC(C)CC3)ccc2c1=O,18.2*,-105.4,-16.2,-49.5,11.4,-70.9,-2.4,-7.7
COC(=O)[C@H](CC(C)C)N(Cc1cn(Cc2ccc(C)cc2)nn1)S(=O)(=O)c1ccccc1Br,0.5,-0.1,5.3,11.2,-6.6,0.6,·,·
Cc1ccc(C(=O)N2[C@@H]3CN(C)C(=O)[C@@]2(Cc2ccccc2)[C@H]2C(=O)N(C)C(=O)[C@@H]32)cc1,15.9*,0.4,-2.2,-0.4,7.9,-0.5,-2.5,-3.3
CN(CC(=O)Nc1ccccc1)CC(=O)Nc1ccccc1Cl,-1.5,-6.1,-1.9,-12.1,0.3,-2.5,·,·
O=C(NCc1cccs1)C1CCCN(S(=O)(=O)c2ccccc2)C1 (centres undefined),3.1,-1.6,4.5,-7.6,3.5,-0.1,·,·
CCn1nnnc1SCC(=O)Nc1nc(C)c(C)s1,16.1*,3.3,-2.0,3.7,3.5,2.8,2.9,1.6
Fc1cccc(Cl)c1CNc1ccc(N2CCCC2)cc1,20.4*,-103.6,-5.3,-12.8,1.6,-107.2,1.3,1.0
Cc1cc2cc(CNC(=O)c3cccc([N+](=O)[O-])c3)ccc2n1C,53.4*,-21.4,-2.4,-15.1,5.8,-14.0,-3.5,-6.9
O=C(Cn1nnc(-c2ccccc2F)n1)Nc1ccc(F)cc1F,15.6*,1.4,-0.9,-3.1,2.6,-1.8,-3.3,-3.8
COc1ccc(CN2C[C@]3(C=C(C)Cn4c(=O)n(-c5ccccc5)c(=O)n43)N(C(=O)OCc3ccccc3)C2=NC(=O)c2ccccc2)c(OC)c1,-1.8,2.9,2.1,8.0,2.0,5.0,·,·
COc1cc(CC(=O)OCC(=O)NC2CCCCC2C)cc(OC)c1OC (centres undefined),25.6*,-2.0,1.1,-4.4,8.0,0.5,-8.3,-8.6
Cc1cc2c(N)cccc2nn1,+,-30.4,-5.0,-0.4,5.1,-17.6,0.0,17.6*
SMILES,Tn6 DDE FP,PLCb3 inh,ADAM17 inh,ADAM10 inh,DDE Tn7 FP inh,PLCg1 inh,Tn6 DDE ctr,DDE Tn6 confirm
CCOC(=O)C1(C)C(=O)CC2c3nc4ccccc4cc3CN2C1=O (centres undefined),74.8*,-100.8,-8.8,-62.4,3.8,-74.2,3.7,47.4*
Cc1cc2cc(CNC(=O)Cc3ccc([N+](=O)[O-])cc3)ccc2n1C,17.5*,1.5,0.5,-2.2,2.3,-1.4,0.1,5.8
O=C(Nc1ccccc1N1CCCC1)c1ccc(Cl)cc1Cl,16.3*,-7.0,-1.8,5.0,4.5,-2.9,0.5,-3.6
CC(C)c1ccccc1NC(=O)[C@@H]1CCCN1S(=O)(=O)c1cccc2cccnc12,-5.2,1.9,-0.5,3.3,-6.5,3.0,·,·
CC1(C)CC(=O)C2=C(C1)N1C(=C(C#N)C2c2ccccc2Cl)N=C(N)c2ccccc21 (centres undefined),17.0*,-29.6,-2.5,-10.0,-6.1,-25.8,2.2,-0.5
CCN(CC)c1ccc(NC(=O)c2ccccc2Br)cc1S(=O)(=O)Nc1ccccc1OC,-0.4,-0.9,3.8,15.9,4.4,-1.8,·,·
COc1cc(OC)c(NC(=O)CCNS(=O)(=O)c2ccc3c(c2)oc(=O)n3C)cc1Cl,-0.8,2.8,-1.1,-0.6,-4.9,0.9,·,·
Cc1cc(CN(C)C(=O)CC2C(=O)NCCN2Cc2ccc(-c3ccccc3)cc2)on1 (centres undefined),15.9*,-24.4,-4.4,-11.4,2.1,-12.6,-2.3,-13.8
CC(C)c1cc(C(=O)N(C2CCCCC2)C2CCCCC2)no1,-1.8,1.1,-5.5,-8.7,2.7,0.4,·,·
Cc1cc(N)ccc1-n1c(C)ccc1C,154.0*,-8.9,-5.3,-6.9,4.4,-6.2,1.8,11.1
O=C(Nc1ccccc1Oc1ccccc1)NC1CCCCN(Cc2ccc(Cl)cc2)C1=O (centres undefined),-4.8,0.1,0.0,0.0,-1.8,1.1,·,·
Nc1cc(C(=O)O)ccc1Nc1ccccc1,18.3*,-94.5,-50.2,-170.9,-2.8,-66.2,6.2,-4.8
CN[C@H]1C[C@H]2c3cc(-c4ccc5c(c4)OCO5)ccc3CCN2C[C@H]1[C@H](C)O,7.3,1.7,-2.2,7.6,-0.3,0.0,·,·
CCC(Sc1nc2ncccc2[nH]1)C(=O)NC1CCCC1 (centres undefined),18.0*,-0.8,-2.9,-13.2,-1.2,3.0,0.5,-1.3
NC(N)=N/N=C/c1ccccc1OC(F)F,17.1*,-2.8,-1.5,0.1,1.1,1.0,-1.2,-0.6
